Calls of active or inactive are those of the source. The rule behind the calls is not given here.
Columns and labels:
dengue virus type 2 [1] = experiment: Inhibition of DENV serotype 2 NS2B-NS3 protease expressed in Escherichia coli BL21 lambda (DE3) cells using Abz-Nle-Lys-Arg-Arg-Ser-3-(NO2)Tyr as substrate at 50 uM preincubated for 15 mins followed by substrate addition measured for 15 mins by FRET assay relative to control
[2] = Inhibition of DENV serotype 2 NS2B-NS3 protease expressed in Escherichia coli BL21 lambda (DE3) cells using Abz-Nle-Lys-Arg-Arg-Ser-3-(NO2)Tyr as substrate preincubated for 15 mins followed by substrate addition measured for 15 mins by FRET assay; set-up: species or system dengue virus type 2
Procedure, shortened: (§1)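 IC50 by FRET assay at substrate 50 μM; DENV protease at 100 nM, WNV protease at 150 nM. Measured in triplicate.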

[3] = biological target: Genome polyprotein (West Nile virus) (UniProt P06935); experiment: Inhibition of WNV NS2B-NS3 protease expressed in Escherichia coli BL21 lambda (DE3) cells using Abz-Gly-Leu-Lys-Arg-Gly-Gly-3-(NO2)Tyr as substrate at 50 uM preincubated for 15 mins followed by substrate addition measured for 15 mins by FRET assay relative to control
Chain of Genome polyprotein (West Nile virus) (P06935 whole entry): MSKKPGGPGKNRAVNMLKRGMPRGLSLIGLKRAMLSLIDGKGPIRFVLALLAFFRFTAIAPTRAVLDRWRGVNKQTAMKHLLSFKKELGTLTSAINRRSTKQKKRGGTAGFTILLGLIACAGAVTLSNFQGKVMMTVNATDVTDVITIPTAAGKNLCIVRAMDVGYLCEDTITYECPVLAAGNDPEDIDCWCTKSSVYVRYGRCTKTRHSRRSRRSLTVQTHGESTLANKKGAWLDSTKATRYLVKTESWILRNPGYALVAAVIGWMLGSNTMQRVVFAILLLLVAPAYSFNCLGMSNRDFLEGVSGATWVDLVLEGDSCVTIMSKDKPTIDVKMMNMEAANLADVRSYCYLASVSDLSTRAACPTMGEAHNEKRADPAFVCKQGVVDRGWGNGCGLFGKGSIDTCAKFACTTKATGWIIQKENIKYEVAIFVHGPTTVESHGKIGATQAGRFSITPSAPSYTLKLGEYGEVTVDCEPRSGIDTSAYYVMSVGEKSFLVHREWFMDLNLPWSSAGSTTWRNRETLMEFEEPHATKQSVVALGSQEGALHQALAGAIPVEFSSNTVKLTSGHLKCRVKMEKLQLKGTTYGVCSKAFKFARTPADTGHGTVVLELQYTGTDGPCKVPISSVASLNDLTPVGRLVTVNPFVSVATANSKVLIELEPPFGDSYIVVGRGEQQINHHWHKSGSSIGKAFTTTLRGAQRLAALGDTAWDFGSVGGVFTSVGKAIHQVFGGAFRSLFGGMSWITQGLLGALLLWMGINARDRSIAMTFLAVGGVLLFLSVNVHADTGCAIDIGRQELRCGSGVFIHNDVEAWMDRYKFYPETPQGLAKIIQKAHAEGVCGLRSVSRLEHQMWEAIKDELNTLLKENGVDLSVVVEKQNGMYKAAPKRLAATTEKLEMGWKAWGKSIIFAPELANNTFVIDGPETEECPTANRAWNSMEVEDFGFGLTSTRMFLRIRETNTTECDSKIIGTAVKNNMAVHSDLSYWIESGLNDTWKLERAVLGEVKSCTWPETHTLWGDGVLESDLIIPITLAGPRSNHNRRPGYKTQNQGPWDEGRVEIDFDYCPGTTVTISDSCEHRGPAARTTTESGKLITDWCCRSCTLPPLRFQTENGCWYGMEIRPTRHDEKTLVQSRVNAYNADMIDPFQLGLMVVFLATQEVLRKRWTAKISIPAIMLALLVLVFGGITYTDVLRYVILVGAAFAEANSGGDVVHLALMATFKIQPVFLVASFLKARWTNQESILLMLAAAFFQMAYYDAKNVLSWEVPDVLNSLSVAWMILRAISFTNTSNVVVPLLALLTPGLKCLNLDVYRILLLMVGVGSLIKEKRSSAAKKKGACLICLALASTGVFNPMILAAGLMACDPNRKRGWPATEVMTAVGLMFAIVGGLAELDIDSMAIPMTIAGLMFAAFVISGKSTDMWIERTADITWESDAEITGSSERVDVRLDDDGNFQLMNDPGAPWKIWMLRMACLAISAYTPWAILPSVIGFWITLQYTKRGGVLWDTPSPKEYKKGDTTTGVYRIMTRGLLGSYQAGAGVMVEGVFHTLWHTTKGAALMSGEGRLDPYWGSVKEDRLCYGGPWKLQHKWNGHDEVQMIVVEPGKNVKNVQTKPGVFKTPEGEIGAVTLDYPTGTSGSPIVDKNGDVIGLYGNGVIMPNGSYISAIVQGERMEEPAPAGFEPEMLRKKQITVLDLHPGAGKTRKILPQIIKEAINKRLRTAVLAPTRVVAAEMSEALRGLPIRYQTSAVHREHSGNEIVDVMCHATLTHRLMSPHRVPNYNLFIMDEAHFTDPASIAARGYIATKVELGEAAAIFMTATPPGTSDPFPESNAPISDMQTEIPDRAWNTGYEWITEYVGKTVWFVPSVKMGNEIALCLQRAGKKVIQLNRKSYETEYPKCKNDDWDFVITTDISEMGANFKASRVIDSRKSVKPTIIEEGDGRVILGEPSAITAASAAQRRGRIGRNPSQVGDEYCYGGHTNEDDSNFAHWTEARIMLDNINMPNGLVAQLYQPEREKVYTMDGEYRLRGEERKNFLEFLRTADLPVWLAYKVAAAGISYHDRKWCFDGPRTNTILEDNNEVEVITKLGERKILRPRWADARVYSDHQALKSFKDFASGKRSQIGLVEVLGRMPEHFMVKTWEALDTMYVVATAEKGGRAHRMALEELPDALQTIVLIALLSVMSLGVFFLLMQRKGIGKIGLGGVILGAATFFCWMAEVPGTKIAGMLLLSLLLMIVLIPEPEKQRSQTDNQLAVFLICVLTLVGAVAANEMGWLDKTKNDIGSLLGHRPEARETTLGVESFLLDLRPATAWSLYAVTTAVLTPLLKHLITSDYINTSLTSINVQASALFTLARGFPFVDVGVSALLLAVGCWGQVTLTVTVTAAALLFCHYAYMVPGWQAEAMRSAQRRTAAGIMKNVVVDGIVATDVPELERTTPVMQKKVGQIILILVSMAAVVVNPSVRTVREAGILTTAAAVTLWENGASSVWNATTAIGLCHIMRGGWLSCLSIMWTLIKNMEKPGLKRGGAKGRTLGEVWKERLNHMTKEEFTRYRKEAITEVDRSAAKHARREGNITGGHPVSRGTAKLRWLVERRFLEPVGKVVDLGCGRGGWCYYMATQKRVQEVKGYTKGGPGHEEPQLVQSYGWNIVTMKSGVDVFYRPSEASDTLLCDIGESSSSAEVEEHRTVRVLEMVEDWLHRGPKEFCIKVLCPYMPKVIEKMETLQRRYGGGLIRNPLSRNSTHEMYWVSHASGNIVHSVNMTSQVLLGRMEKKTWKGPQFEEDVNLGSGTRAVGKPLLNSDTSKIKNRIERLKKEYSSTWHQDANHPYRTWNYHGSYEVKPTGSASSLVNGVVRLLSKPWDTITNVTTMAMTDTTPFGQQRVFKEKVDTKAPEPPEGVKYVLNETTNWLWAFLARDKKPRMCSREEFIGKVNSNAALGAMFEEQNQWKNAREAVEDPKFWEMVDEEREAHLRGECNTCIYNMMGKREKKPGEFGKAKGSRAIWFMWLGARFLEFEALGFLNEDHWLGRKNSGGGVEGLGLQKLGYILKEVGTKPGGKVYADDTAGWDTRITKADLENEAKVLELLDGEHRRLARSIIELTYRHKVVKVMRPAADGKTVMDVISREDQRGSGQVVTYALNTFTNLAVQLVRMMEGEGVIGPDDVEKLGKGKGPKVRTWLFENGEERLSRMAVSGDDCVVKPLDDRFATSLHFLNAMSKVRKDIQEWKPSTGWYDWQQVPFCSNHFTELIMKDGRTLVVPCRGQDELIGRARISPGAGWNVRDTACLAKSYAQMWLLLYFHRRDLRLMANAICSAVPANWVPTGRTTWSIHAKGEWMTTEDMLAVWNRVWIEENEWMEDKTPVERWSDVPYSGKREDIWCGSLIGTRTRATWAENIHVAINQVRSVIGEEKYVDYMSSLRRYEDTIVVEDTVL

Genome polyprotein [4] = biological target: T1, Genome polyprotein (West Nile virus, UniProt P06935); experiment: Inhibition of WNV NS2B-NS3 protease expressed in Escherichia coli BL21 lambda (DE3) cells using Abz-Gly-Leu-Lys-Arg-Gly-Gly-3-(NO2)Tyr as substrate preincubated for 15 mins followed by substrate addition measured for 15 mins by FRET assay; procedure, shortened: as §1
T1 sequence (P06935 1371-1501 limits assumed): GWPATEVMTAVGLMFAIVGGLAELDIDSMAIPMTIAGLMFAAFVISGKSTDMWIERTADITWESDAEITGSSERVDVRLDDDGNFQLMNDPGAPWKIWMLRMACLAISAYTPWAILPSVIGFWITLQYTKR
T1 sequence (P06935 1502-2120 limits assumed): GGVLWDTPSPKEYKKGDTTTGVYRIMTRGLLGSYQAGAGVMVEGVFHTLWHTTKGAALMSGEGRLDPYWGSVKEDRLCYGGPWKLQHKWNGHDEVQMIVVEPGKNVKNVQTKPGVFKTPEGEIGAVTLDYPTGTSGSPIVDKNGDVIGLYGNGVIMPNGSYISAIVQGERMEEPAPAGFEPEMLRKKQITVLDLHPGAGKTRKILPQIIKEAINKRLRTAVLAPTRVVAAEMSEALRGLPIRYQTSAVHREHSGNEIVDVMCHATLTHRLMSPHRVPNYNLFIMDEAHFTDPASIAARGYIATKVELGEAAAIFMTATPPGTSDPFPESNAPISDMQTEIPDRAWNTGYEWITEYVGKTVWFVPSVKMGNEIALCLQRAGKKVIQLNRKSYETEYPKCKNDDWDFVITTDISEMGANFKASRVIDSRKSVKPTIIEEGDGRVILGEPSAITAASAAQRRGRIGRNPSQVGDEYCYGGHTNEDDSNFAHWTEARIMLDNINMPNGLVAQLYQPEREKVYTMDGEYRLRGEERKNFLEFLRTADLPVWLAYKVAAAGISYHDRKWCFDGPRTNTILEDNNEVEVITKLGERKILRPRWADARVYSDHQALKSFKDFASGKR

[5] = biological target: Prothrombin (Homo sapiens) (UniProt P00734); experiment: Inhibition of thrombin (unknown origin) using Boc-Val-Pro-Arg-AMC as substrate at 25 uM preincubated for 15 mins followed by substrate addition measured for 10 mins by FRET assay relative to control
Genome polyprotein [6] = biological target: T1, Genome polyprotein; experiment: Competitive inhibition of WNV NS2B-NS3 protease expressed in Escherichia coli BL21 lambda (DE3) cells using Abz-Gly-Leu-Lys-Arg-Gly-Gly-3-(NO2)Tyr as substrate preincubated for 15 mins followed by substrate addition measured for 15 mins by Cheng-Prusoff plot analysis
Procedure, shortened: (§2)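 WNV protease, FRET read-out. Substrate at 50, 100, 150, 200 μM; inhibitor at 0, 0.5, 1, 2, 3, 4, 5, 6 μM; triplicates repeated three times, 12 outliers of 288 values excluded. Ki taken from the Cheng-Prusoff plot (Y-intercept of IC50 vs substrate) or the Dixon plot (mean of line intersections).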

Genome polyprotein [7] = biological target: T1, Genome polyprotein; experiment: Inhibition of WNV NS2B-NS3 protease expressed in Escherichia coli BL21 lambda (DE3) cells using Abz-Gly-Leu-Lys-Arg-Gly-Gly-3-(NO2)Tyr as substrate preincubated for 15 mins followed by substrate addition measured for 15 mins by Dixon plot analysis; procedure, shortened: as §2
[8] = biological target: Genome polyprotein (West Nile virus) (UniProt P06935); experiment: Competitive inhibition of WNV NS2B-NS3 protease expressed in Escherichia coli BL21 lambda (DE3) cells using Abz-Gly-Leu-Lys-Arg-Gly-Gly-3-(NO2)Tyr as substrate at 0.5 to 6 uM preincubated for 15 mins followed by substrate addition measured for 15 mins by Cheng-Prusoff plot analysis; procedure, shortened: as §2
dengue virus type 2 [9] = experiment: Inhibition of DENV serotype 2 NS2B-NS3 protease expressed in Escherichia coli BL21 lambda (DE3) cells by HPLC-based assay
dengue virus type 2 [10] = experiment: Binding affinity to DENV serotype 2 NS2B-NS3 protease expressed in Escherichia coli BL21 lambda (DE3) cells by fluorescence quenching assay in absence of DENV protease inhibitor aprotinin
Procedure, shortened: (§3)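 DENV protease held at 1 μM, aprotinin at 10 μM, inhibitor at 0, 0.5, 1, 2, 5, 10, 20, 30, 40, 48 μM. Read-out is the intrinsic Trp50 fluorescence of the protease, measured with and without aprotinin. Readings with aprotinin corrected for aprotinin's own fluorescence.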

dengue virus type 2 [11] = experiment: Binding affinity to DENV serotype 2 NS2B-NS3 protease expressed in Escherichia coli BL21 lambda (DE3) cells at 0.5 to 48 uM by fluorescence quenching assay in presence of DENV protease inhibitor aprotinin; procedure, shortened: as §3
[12] = Competitive inhibition of DENV serotype 2 NS2B-NS3 protease expressed in Escherichia coli BL21 lambda (DE3) cells using Abz-Nle-Lys-Arg-Arg-Ser-3-(NO2)Tyr as substrate preincubated for 15 mins followed by substrate addition measured for 15 mins by Cheng-Prusoff plot analysis; set-up: species or system dengue virus type 2
Procedure, shortened: (§4)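 DENV serotype 2 protease, FRET read-out. Substrate at 50, 100, 150, 200 μM; inhibitor at 0, 0.25, 0.5, 1, 1.5, 2, 2.5, 3 μM; triplicates, two outliers of 96 values excluded. Ki taken from the Cheng-Prusoff plot (IC50 vs substrate, Y-intercept), the Dixon plot (mean of line intersections), or the Cornish-Bowden plot.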

[13] = Inhibition of DENV serotype 2 NS2B-NS3 protease expressed in Escherichia coli BL21 lambda (DE3) cells using Abz-Nle-Lys-Arg-Arg-Ser-3-(NO2)Tyr as substrate preincubated for 15 mins followed by substrate addition measured for 15 mins by Dixon plot analysis; set-up: species or system dengue virus type 2; procedure, shortened: as §4
dengue virus type 2 [14] = experiment: Competitive inhibition of DENV serotype 2 NS2B-NS3 protease expressed in Escherichia coli BL21 lambda (DE3) cells using Abz-Nle-Lys-Arg-Arg-Ser-3-(NO2)Tyr as substrate at 0.25 to 3 uM preincubated for 15 mins followed by substrate addition measured for 15 mins by Cornish-Bowden plot analysis; procedure, shortened: as §4

Row | IC50 [2] | inhibition [3] | IC50 (Genome polyprotein [4]) | inhibition [5] | SMILES | inhibition (dengue virus type 2 [1]) | also measured
1 | 1050 nM | 99.6% | 750 nM | 6.9% | N=C(N)NCCC[C@H](NC(=O)c1ccc(/C=C2\SC(=O)N(CC3CCCCC3)C2=O)cc1)C(=O)N[C@@H](CCCCN)C(=O)N[C@H](C(N)=O)c1ccccc1 | 99.3% | Ki (Genome polyprotein [6]): 1300 nM; Ki (Genome polyprotein [7]): 820 nM; inhibition [8]: Active
2 | 990 nM | 93.1% | 2360 nM | 10.9% | C#CCN1C(=O)S/C(=C\c2ccc(C(=O)N[C@@H](CCCNC(=N)N)C(=O)N[C@@H](CCCCN)C(=O)N[C@H](C(N)=O)c3ccccc3)cc2)C1=O | 99.2% | 
3 |  | 32.4% |  |  | O=C(O)c1ccc(/C=C2\SC(=O)N(CC3CCCC3)C2=O)cc1 | 15.9% | inhibition (dengue virus type 2 [9]): inactive
4 | 850 nM | 105% | 2750 nM | 10.4% | C#CCCCN1C(=O)S/C(=C\c2ccc(C(=O)N[C@@H](CCCNC(=N)N)C(=O)N[C@@H](CCCCN)C(=O)N[C@H](C(N)=O)c3ccccc3)cc2)C1=O | 103% | 
5 |  | 20.8% |  |  | C#CCCN1C(=O)S/C(=C\c2ccc(C(=O)O)cc2)C1=O | inactive | inhibition (dengue virus type 2 [9]): inactive
6 |  | 34.8% |  |  | CC(C)N1C(=O)S/C(=C\c2ccc(C(=O)O)cc2)C1=O | 16.3% | inhibition (dengue virus type 2 [9]): inactive
7 | 1920 nM | 101% | 1130 nM | 7.3% | N=C(N)NCCC[C@H](NC(=O)c1ccc(/C=C2\SC(=O)N(CCC3CCCCC3)C2=O)cc1)C(=O)N[C@@H](CCCCN)C(=O)N[C@H](C(N)=O)c1ccccc1 | 99.9% | 
8 | 920 nM | 92.8% | 2500 nM | 38.9% | CCC(C)N1C(=O)S/C(=C\c2ccc(C(=O)N[C@@H](CCCNC(=N)N)C(=O)N[C@@H](CCCCN)C(=O)N[C@H](C(N)=O)c3ccccc3)cc2)C1=O (some centres undefined) | 102% | 
9 | 740 nM | 95% | 1120 nM | 8% | CCC(CC)N1C(=O)S/C(=C\c2ccc(C(=O)N[C@@H](CCCNC(=N)N)C(=O)N[C@@H](CCCCN)C(=O)N[C@H](C(N)=O)c3ccccc3)cc2)C1=O | 99.3% | 
10 |  | inactive |  |  | O=C(O)c1ccc(/C=C2\SC(=O)N(CC34CC5CC(CC(C5)C3)C4)C2=O)cc1 | inactive | inhibition (dengue virus type 2 [9]): inactive
11 | 620 nM | 95.3% | 1690 nM | 4.7% | N=C(N)NCCC[C@H](NC(=O)c1ccc(/C=C2\SC(=O)N(C3CCC3)C2=O)cc1)C(=O)N[C@@H](CCCCN)C(=O)N[C@H](C(N)=O)c1ccccc1 | 100% | 
12 | 790 nM | 98% | 1710 nM | 9.5% | N=C(N)NCCC[C@H](NC(=O)c1ccc(/C=C2\SC(=O)N(C3CCCCC3)C2=O)cc1)C(=O)N[C@@H](CCCCN)C(=O)N[C@H](C(N)=O)c1ccccc1 | 101% | 
13 |  | 40.7% |  |  | CCC(CC)N1C(=O)S/C(=C\c2ccc(C(=O)O)cc2)C1=O | 11.2% | inhibition (dengue virus type 2 [9]): inactive
14 | 460 nM | 97.8% | 2120 nM | 13% | C#CCCN1C(=O)S/C(=C\c2ccc(C(=O)N[C@@H](CCCNC(=N)N)C(=O)N[C@@H](CCCCN)C(=O)N[C@H](C(N)=O)c3ccccc3)cc2)C1=O | 99.9% | Activity (dengue virus type 2 [10]): Dose-dependent effect; Activity (dengue virus type 2 [11]): inactive; Ki [12]: 400 nM; Ki [13]: 100 nM; inhibition (dengue virus type 2 [14]): Active
15 | 780 nM | 95.9% | 1390 nM | 8% | N=C(N)NCCC[C@H](NC(=O)c1ccc(/C=C2\SC(=O)N(CC3CCC3)C2=O)cc1)C(=O)N[C@@H](CCCCN)C(=O)N[C@H](C(N)=O)c1ccccc1 | 99.7% | 
16 | 1010 nM | 90.7% | 6240 nM | inactive | CC(C)CN1C(=O)S/C(=C\c2ccc(C(=O)N[C@@H](CCCNC(=N)N)C(=O)N[C@@H](CCCCN)C(=O)N[C@H](C(N)=O)c3ccccc3)cc2)C1=O | 99.6% | 
17 | 650 nM | 99.2% | 1350 nM | 8.7% | CCC(CC)CN1C(=O)S/C(=C\c2ccc(C(=O)N[C@@H](CCCNC(=N)N)C(=O)N[C@@H](CCCCN)C(=O)N[C@H](C(N)=O)c3ccccc3)cc2)C1=O | 100% | 
18 | 740 nM | 107% | 1270 nM | 6.6% | N=C(N)NCCC[C@H](NC(=O)c1ccc(/C=C2\SC(=O)N(CC34CC5CC(CC(C5)C3)C4)C2=O)cc1)C(=O)N[C@@H](CCCCN)C(=O)N[C@H](C(N)=O)c1ccccc1 | 102% | 
19 | 580 nM | 93.5% | 2030 nM | 9.7% | CC(C)(C)CN1C(=O)S/C(=C\c2ccc(C(=O)N[C@@H](CCCNC(=N)N)C(=O)N[C@@H](CCCCN)C(=O)N[C@H](C(N)=O)c3ccccc3)cc2)C1=O | 101% | 
20 | 470 nM | 94.4% | 3590 nM | 8.5% | CC(C)N1C(=O)S/C(=C\c2ccc(C(=O)N[C@@H](CCCNC(=N)N)C(=O)N[C@@H](CCCCN)C(=O)N[C@H](C(N)=O)c3ccccc3)cc2)C1=O | 99.1% | 
21 | 830 nM | 101% | 2110 nM | 11.5% | N=C(N)NCCC[C@H](NC(=O)c1ccc(/C=C2\SC(=O)N(C3CCCCCC3)C2=O)cc1)C(=O)N[C@@H](CCCCN)C(=O)N[C@H](C(N)=O)c1ccccc1 | 100% | 
22 | 850 nM | 98.8% | 1010 nM | 10.1% | N=C(N)NCCC[C@H](NC(=O)c1ccc(/C=C2\SC(=O)N(CC3CCCC3)C2=O)cc1)C(=O)N[C@@H](CCCCN)C(=O)N[C@H](C(N)=O)c1ccccc1 | 100% | 
23 |  | 35% |  |  | O=C(O)c1ccc(/C=C2\SC(=O)N(CC3CCCCC3)C2=O)cc1 | 23% | inhibition (dengue virus type 2 [9]): inactive
24 | 510 nM | 98.9% | 1910 nM | 9.7% | CC(C)(C)CCN1C(=O)S/C(=C\c2ccc(C(=O)N[C@@H](CCCNC(=N)N)C(=O)N[C@@H](CCCCN)C(=O)N[C@H](C(N)=O)c3ccccc3)cc2)C1=O | 101% | 
25 | 900 nM | 95.4% | 1760 nM | 7.3% | CC(C)CCN1C(=O)S/C(=C\c2ccc(C(=O)N[C@@H](CCCNC(=N)N)C(=O)N[C@@H](CCCCN)C(=O)N[C@H](C(N)=O)c3ccccc3)cc2)C1=O | 100% | 
26 |  | 41.1% |  |  | CC(C)(C)CN1C(=O)S/C(=C\c2ccc(C(=O)O)cc2)C1=O | 13.1% | inhibition (dengue virus type 2 [9]): inactive
